Screening results as filed in PubChem.
RGS4 pot – RGS4 potentiators or activators, primary screen, cell-based, HEK293 M3R inducible RGS4, calcium flux | 310,000 tested, 0.92% active | B-score at 10 µM | AID 463111, 2010 | carbachol calcium flux Fluo4; hits give low values;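 active means B-score of the integrated calcium signal more than 4 SD below the library mean, with starting fluorescence not abnormally high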;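 further: negative B-score means reduced calcium response which marks RGS4 activation or potentiation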
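System: HEK293 FlpIn-TREx cells, stable M3R, doxycycline-inducible RGS4. Timing: overnight RGS4 induction, 30 min dye load 37 °C, 20 min compound RT. Also added: carbachol, ECmax concentration. Measured by: Fluo4 fluorescence kinetic imaging of calcium. Evaluation: integrated calcium ratio converted to B score.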
MrgX1 antagonist – antagonists of human MrgX1 receptor, primary screen, HEK293 cells, Fluo-4 calcium flux; BAM8-22 antagonism; hits give low values; B-score at 10 µM; 310,000 tested, 1.3% active;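 active means calcium-response B-score plate-corrected more than 3 library SD below zero, starting fluorescence within 5 deviations, no agonist response on first addition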;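 further: peak minus trough fluorescence over baseline after final BAM8-22 challenge near maximal dose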
Target sequence (Q96LB2 whole entry, looked up): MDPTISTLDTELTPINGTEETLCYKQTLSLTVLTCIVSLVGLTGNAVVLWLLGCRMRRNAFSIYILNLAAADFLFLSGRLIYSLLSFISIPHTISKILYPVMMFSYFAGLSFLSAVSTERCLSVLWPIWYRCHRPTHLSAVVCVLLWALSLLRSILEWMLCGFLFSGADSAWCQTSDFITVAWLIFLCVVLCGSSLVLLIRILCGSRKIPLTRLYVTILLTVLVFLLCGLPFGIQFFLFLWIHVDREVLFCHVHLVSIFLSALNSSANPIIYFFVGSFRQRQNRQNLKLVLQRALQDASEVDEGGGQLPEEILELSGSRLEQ
MrgX1 allo act – positive allosteric modulators of MrgX1, primary screen, HEK293 cells, Fluo-4 calcium flux. Mas-related G-protein coupled receptor member X1 (Homo sapiens), Q96LB2. FDSS; hits give high values. B-score at 10 µM. 310,000 tested, 0.63% active. AID 588675, 2011;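 active means plate-corrected calcium response at least 3 library SD above typical, normal starting fluorescence, not activating the receptor alone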;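 further: compound read alongside a low EC10 to EC30 dose of BAM8-22 agonist; peak minus trough fluorescence over baseline measured at the second addition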
RGS4 block – RGS4 inhibitors, primary screen, cell-based, HEK293 M3R inducible RGS4, calcium flux; Regulator of G-protein signaling 4 (Homo sapiens), P49798; Fluo-4 calcium flux; hits give high values; triggered by carbachol at its EC20; B-score at 10 µM; 310,000 tested, 0.45% active; AID 463165, 2010;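 active means B-score, a plate-corrected calcium signal, over three deviations above library mean, with baseline fluorescence within five deviations of library mean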;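 further: RGS4 expression induced by doxycycline in cells with stable M3 receptor; B-score is computed from the integrated fluorescence ratio over baseline after carbachol; higher B-score means a larger calcium signal and so more RGS4 inhibition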
Target sequence (P49798 whole entry, looked up): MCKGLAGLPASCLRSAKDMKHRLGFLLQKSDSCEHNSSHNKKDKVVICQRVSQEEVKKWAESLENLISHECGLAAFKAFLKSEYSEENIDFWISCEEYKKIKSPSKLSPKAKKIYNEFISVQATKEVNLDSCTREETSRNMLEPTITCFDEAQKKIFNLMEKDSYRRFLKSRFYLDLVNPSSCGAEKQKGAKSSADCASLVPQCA
MrgX1 agonist – agonists of human MrgX1 receptor, primary screen, HEK293 cells, Fluo-4 calcium flux | B-score at 10 µM | Fluo-4 calcium fluorescence, agonist mode; hits give high values | 310,000 tested, 0.44% active;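 active means calcium response B-score plate-corrected fluorescence ratio at least 3 library SD, with starting fluorescence B-score inside 5 SD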
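Test system: HEK293 cells stably expressing human MrgX1 receptor; amount: 15,000 cells per well; doses: compound delivered in addition one of three; times: overnight plating before 1 h dye loading; detection: Fluo-4 NW calcium-flux fluorescence, kinetic read; read-out basis: B-scored fluorescence response ratio; controls: positive and negative controls per plate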
Lipid droplet – inhibitors of hepatocyte lipid droplet formation, primary screen, imaging, high-throughput imaging, BODIPY stain; AML12 mouse hepatocytes, oleate lipid droplets; inhibition, % at 6.5 µM; 240,000 tested, 0.4% active;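 active means lipid droplet intensity inhibited by at least 50%, with more than 500 cells counted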
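Technique: fluorescence imaging, 20x objective, two fields per well / Assay system: AML12 hepatocytes (mouse) / Measure: % inhibition of lipid droplet signal / Doses: 6.5 µM single-point dosing / Incubation: overnight exposure / Reagent: 100 µM oleic acid challenge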
* marks the source's active call; other numbers are inactive results; i = inactive; nt = no result given. Rows were chosen to be rich in hits. Some 3.8% of all compounds tested hit in one or more screens of this group.

SMILES | RGS4 pot | MrgX1 antagonist | MrgX1 allo act | RGS4 block | MrgX1 agonist | Lipid droplet
COCCn1c(SCC(=O)N2CCCC2)nc2c([nH]c3ccccc32)c1=O | i | i | i | i | i | 23
CC(C)C(C(=O)Nc1ccncc1)c1ccc(Cl)cc1 (configuration not stated) | i | -4.6* | i | i | i | -6
C=CCN1C(c2ccc(Br)cc2)=CS/C1=C(/C#N)c1nnc(N2CCOCC2)n1-c1ccccc1 | i | i | i | i | i | -7
CCOc1ccc(C(=O)NCCCN(CC)CC)cc1 | i | -5.4* | i | i | i | nt
O=C(NC1CCCCC1)C(c1ccccn1)N(C(=O)Cc1cccs1)c1ccc(Cl)cc1 (configuration not stated) | i | i | i | i | 37* | nt
CN1CCN(CC#CCC(O)(c2ccccc2)C2CCCC2)CC1 (configuration not stated) | -7.5* | i | i | i | i | -17
COc1ccc(C(=O)NNC(=O)CSc2nc3c([nH]2)c(=O)n(C)c(=O)n3C)cc1 | i | -4.6* | i | i | i | 37
CCCCC[C@H](O)/C=C/[C@H]1[C@H](O)CC(=O)[C@@H]1CCCCCCC(=O)O | i | i | i | 6.4* | 30* | nt
Cc1onc(C(=O)N2C(C)CCCC2C)c1[N+](=O)[O-] (configuration not stated) | i | i | i | i | i | 4
Cc1ccc(S(=O)(=O)N2CCC(=O)N(C(COCc3cccc(C(F)(F)F)c3)Cc3ccccc3)CC2)cc1 (configuration not stated) | i | -4.5* | i | i | i | -49
COc1ccc(C(=O)CSC#N)cc1OC | i | i | i | i | 35* | -30
Cc1ccc(NC(=O)C(C)N2CCCC2)cc1Cl (configuration not stated) | i | i | i | i | i | 20
Cc1ccccc1CC1(CO)CCCN(Cc2ccc(C#CC(C)(C)O)cc2)C1 (configuration not stated) | i | i | i | i | i | -1
COc1cc(CO)cc(Br)c1OCc1cccnc1 | i | i | i | i | i | nt
CC(=O)Nc1ccc(S(=O)(=O)NC(C)C(=O)NCCc2ccc(F)cc2)cc1 (configuration not stated) | i | i | i | i | i | 10
Cc1cc(C)nc(SCCn2c(N3CC(C)OC(C)C3)nc3c2c(=O)n(C)c(=O)n3C)n1 (configuration not stated) | i | i | i | i | i | 49
CN(CC(=O)Nc1ccccc1C(F)(F)F)C(=O)COc1ncnc2ccccc12 | i | i | i | i | i | -7
COCC(=O)Nc1ccc([N+](=O)[O-])cc1OC | i | i | i | i | i | -11
O=c1[nH]c(-c2ccc(F)cc2)nc2c1sc(=S)n2-c1ccccc1 | i | i | i | i | i | 0
O=C(Cc1cccs1)NNC(=S)NC(=O)c1ccccc1 | i | i | i | i | 43* | -4
Cc1ccc(C(C)C)c(OCC(=O)NS(=O)(=O)c2ccc(Cl)cc2)c1 | i | i | i | i | i | 2
O=C(NCc1cccc(Br)c1)C1CC(c2ccccc2C(F)(F)F)=NO1 (configuration not stated) | i | i | i | i | i | -10
COCCNC(=S)N(CCc1c(C)[nH]c2ccccc12)Cc1ccco1 | i | i | i | i | i | -38
Cc1nn(-c2ccc(F)cc2)c(Cl)c1/C=N/NC(=O)c1cccs1 | i | i | i | i | i | 5
O=C1/C(=C/c2ccncc2)SC(=S)N1Cc1ccccc1 | i | i | i | i | i | -15
SMILES | RGS4 pot | MrgX1 antagonist | MrgX1 allo act | RGS4 block | MrgX1 agonist | Lipid droplet
Cc1[nH]n(-c2ccccc2)c(=O)c1C(c1ccccc1[N+](=O)[O-])C(C#N)C#N (configuration not stated) | i | i | i | i | 36* | 18
O=[N+]([O-])c1ccc(Oc2ccc(S(=O)(=O)N3CCOCC3)cn2)cc1 | i | -8* | i | i | i | nt
Cc1cc(C)c(S(=O)(=O)/N=C2/C=C(Sc3ncn[nH]3)C(=O)c3ccccc32)cc1C | nt | i | 6.8* | nt | i | -2
CC(O)(CS(=O)(=O)Cc1ccccc1)c1ccccc1 (configuration not stated) | i | i | i | i | i | -1
CC[N+](C)(CC)CCC(c1ccccc1)C1CCCCC1 (configuration not stated) | -8.7* | i | i | i | i | 1
C/C(=N/OC(=O)c1c(-c2ccccc2Cl)noc1C)c1cnccn1 | -9.8* | i | i | i | i | 2
C#CC(=O)N(c1ccc(OC)cc1OC)C(C(=O)NC1CCCC1)c1cccs1 (configuration not stated) | i | i | i | i | i | 123*
Cc1cc(NC(=O)COC(=O)CCS(=O)(=O)c2cc(Cl)ccc2Cl)no1 | i | i | i | i | i | -6
CC(=O)O[C@@H]1C[C@H]2C(C)(C)C(=O)C=C[C@]2(C)[C@H]2CC[C@@]3(C)[C@H](c4ccoc4)OC(=O)[C@H]4O[C@]43[C@@]21C | i | i | 9.8* | i | i | -12
COc1ccccc1NC(=O)c1cc(Cl)ccc1NC(=O)c1ccco1 | i | i | i | i | i | -4
O=C(O)CCC(=O)NNC(=O)c1ccc(Br)cc1 | i | -9.3* | i | i | i | 15
O=C1CCCN1C(=O)COc1ccccc1[N+](=O)[O-] | i | i | i | i | i | nt
Cc1ccc(C(=O)O)cc1N1C(=O)c2cccc3c([N+](=O)[O-])ccc(c23)C1=O | i | i | i | i | i | 1
COc1ccc(CCNC(=O)CC(c2ccccc2)c2cccc(C)c2O)cc1OC (configuration not stated) | i | -5.9* | i | i | i | 3
